Measurements: article PMC4764081 (Science (New York, N.Y.), 2015)

How the values were obtained:
centrosomes [1] = assay: centrosome amplification in cells; format: cell-based; details: fig. S1
[2] = molecular target: T1, Polo-like kinase 4 (Plk4) (Homo sapiens, UniProt O00444); assay: Plk4 inhibition in vitro; format: biochemical; details: read-out: inhibition constant (Ki)
T1 sequence (O00444 1-970): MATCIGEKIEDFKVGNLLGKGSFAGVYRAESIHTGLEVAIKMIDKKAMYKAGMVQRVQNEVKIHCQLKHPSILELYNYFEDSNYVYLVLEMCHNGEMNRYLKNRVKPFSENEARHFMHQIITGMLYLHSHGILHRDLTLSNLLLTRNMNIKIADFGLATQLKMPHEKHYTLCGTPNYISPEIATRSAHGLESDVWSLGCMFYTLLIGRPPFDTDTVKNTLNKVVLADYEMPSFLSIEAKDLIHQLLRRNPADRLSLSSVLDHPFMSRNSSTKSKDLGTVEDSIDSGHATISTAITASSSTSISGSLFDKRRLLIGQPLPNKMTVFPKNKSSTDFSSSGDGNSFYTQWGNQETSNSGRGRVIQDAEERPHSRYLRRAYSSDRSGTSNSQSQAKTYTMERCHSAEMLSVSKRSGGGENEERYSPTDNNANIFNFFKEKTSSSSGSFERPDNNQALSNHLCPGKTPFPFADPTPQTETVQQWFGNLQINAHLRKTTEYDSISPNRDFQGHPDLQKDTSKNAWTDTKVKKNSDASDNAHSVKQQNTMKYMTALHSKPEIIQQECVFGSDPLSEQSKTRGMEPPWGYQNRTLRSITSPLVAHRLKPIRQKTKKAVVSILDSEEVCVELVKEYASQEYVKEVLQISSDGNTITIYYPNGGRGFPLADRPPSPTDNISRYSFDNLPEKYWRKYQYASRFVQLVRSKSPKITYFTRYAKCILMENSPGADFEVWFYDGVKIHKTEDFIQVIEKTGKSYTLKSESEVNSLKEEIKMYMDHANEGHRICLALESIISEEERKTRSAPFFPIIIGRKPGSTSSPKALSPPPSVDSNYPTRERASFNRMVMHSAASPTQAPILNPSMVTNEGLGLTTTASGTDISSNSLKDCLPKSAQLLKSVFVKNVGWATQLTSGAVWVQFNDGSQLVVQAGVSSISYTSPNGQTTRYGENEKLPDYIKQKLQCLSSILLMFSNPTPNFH

centrosomes [3] = assay: centrosome depletion; format: cell-based; details: cellular activity
g-H2A.X foci = g-H2A.X foci in RPE1 nuclei; format: cell-based, human; details: RPE1 treated cells
Method in brief: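 γ-H2A.X foci, marking double-strand DNA breaks, counted in nuclei of treated RPE1 cells. Values are means ± SD, N = 3.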

[4] = tested on: RPE1 cells expressing G95L Plk4; assay: RPE1 Plk4 G95L knock-in cells, centrosome number and passaging; format: cell-based, human; details: RPE1, both endogenous PLK4 alleles G95L
[5] = tested on: RPE1 cells coexpressing centrin-GFP and H2B-RFP; assay: RPE1 lineage analysis by live-cell imaging; format: cell-based, human; details: acute treatment
Method in brief: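 RPE1 cells coexpressing centrin-GFP and H2B-RFP filmed after inhibitor addition. Both GFP and RFP channels were imaged at first to count centrosomes and follow mother-cell mitosis. Daughter fate was then tracked with RFP only. Arrest was scored as failure to enter mitosis within 48 hours of cell birth, and the percentage arresting per generation was reported; N = 2.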

NIH/3T3 cells = assay: mitotic duration by imaging, NIH/3T3; format: cell-based, mouse; details: centrosome-less NIH/3T3 cells
[6] = tested on: HeLa human cervical carcinoma cells; assay: centriole/centrosome depletion and washout in HeLa cells; format: cell-based
Method in brief: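 HeLa cells under continuous treatment scored for foci carrying centriolar and pericentriolar markers at each round of division. Cells were imaged 7 days after inhibitor addition and again 10 days after washout.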

[7] = tested on: RPE1 human retinal pigment epithelial cells; assay: RPE1 passaging assay and flow cytometry; format: cell-based
Method in brief: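 RPE1 cells passaged with inhibitor added on day 0 and washed out on day 8; proliferation followed over serial passages. Data are means ± SD, N = 2.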

[8] = tested on: multiciliated Xenopus epithelial cells; assay: centriole number in multiciliated Xenopus epithelial cells; format: cell-based
[9] = tested on: NIH/3T3 cells induced to overexpress Plk4-GFP; assay: centriole amplification in cells overexpressing wild-type or G95L Plk4-GFP; format: cell-based, mouse
HeLa cells = assay: mitotic duration by imaging, HeLa; format: cell-based, human; details: centrosome-less HeLa cells
p53 = assay: Western blot of p53 in RPE1 cells; format: cell-based, human; details: RPE1, without genotoxic stress

Structure (SMILES): COc1ccc2c(c1)[C@]1(C[C@H]1c1ccc3c(/C=C/c4ccc(CN5C[C@@H](C)O[C@@H](C)C5)cc4)n[nH]c3c1)C(=O)N2 [CFI-400945]
- effect on centrosome number (centrosomes [1]): induces centrosome amplification

Structure (SMILES): COc1c(Nc2cc(C)[nH]n2)nc(Sc2ccc(S(=O)(=O)Cc3cccc([N+](=O)[O-])c3F)cc2F)nc1N1CCCCC1 [centrinone-B]
- Ki [2]: 0.6 nM
- centrosome depletion at (concentration) (centrosomes [3]): 500 nM

Structure (SMILES): COc1c(Nc2cc(C)[nH]n2)nc(Sc2ccc(S(=O)(=O)Cc3cccc([N+](=O)[O-])c3F)cc2F)nc1N1CCOCC1 [centrinone]
- g-H2A.X foci abundance (g-H2A.X foci): not more abundant
- centrosome loss or proliferation arrest [4]: did not lead to centrosome loss or proliferation arrest
- fraction of progeny arrested ([5]; one-centrosome progeny of pioneer one-centrosome mothers): 25.5%
- fraction of progeny arrested ([5]; progeny of pioneer zero-centrosome mothers): 70%
- fraction of progeny arrested ([5]; zero-centrosome progeny of pioneer one-centrosome mothers): 33.0%
- increase of mitotic duration (NIH/3T3 cells): ~20 min
- centrosome depletion at (concentration) (centrosomes [3]): 100 nM
- reversibility of centriole loss ([6]; 10 days after washout): fully reversible
- effect on centriolar and pericentriolar material foci ([6]; at each round of cell division): progressive reduction
- effect on cell cycle ([7]; RPE1, 12-day passaging assay and flow cytometry): cell cycle arrest in G1
- effect on centriole number [8]: reduced centriole number
- effect on centriole amplification [9]: blocked centriole amplification
- increase of mitotic duration (HeLa cells): ~1 h

Structure (SMILES): CCOc1cc(C(C)(C)C)ccc1C1=N[C@@](C)(c2ccc(Cl)cc2)[C@@](C)(c2ccc(Cl)cc2)N1C(=O)N1CCN(CCCS(C)(=O)=O)CC1 [R7112, reference compound]
- effect on p53 levels (p53): raised p53 levels
- proliferation after washout ([7]; RPE1, addition day 0, washout day 8): resumption of proliferation
